Assay results: ChEMBL document CHEMBL1140747, “Discovery of potent and selective dipeptidyl peptidase IV inhibitors derived from beta-aminoamides bearing subsituted triazolopiperazines” (J Med Chem, 2008)

What was measured:
[1] = Plasma clearance in rat at 1 mg/kg, iv and 2 mg/kg, po; assay type: ADME, organism-based
[2] = (§1) Oral bioavailability in rat at 2 mg/kg; assay type: ADME, organism-based; conditions: in vivo
[3] = Half life in rat at 1 mg/kg, iv and 2 mg/kg, po; assay type: ADME, organism-based; conditions: in vivo
Dipeptidyl peptidase 4 [4] = biological target: Dipeptidyl peptidase 4 (Homo sapiens, UniProt P27487)
Sequence of Dipeptidyl peptidase 4 (Homo sapiens, UniProt P27487) (P27487 whole entry): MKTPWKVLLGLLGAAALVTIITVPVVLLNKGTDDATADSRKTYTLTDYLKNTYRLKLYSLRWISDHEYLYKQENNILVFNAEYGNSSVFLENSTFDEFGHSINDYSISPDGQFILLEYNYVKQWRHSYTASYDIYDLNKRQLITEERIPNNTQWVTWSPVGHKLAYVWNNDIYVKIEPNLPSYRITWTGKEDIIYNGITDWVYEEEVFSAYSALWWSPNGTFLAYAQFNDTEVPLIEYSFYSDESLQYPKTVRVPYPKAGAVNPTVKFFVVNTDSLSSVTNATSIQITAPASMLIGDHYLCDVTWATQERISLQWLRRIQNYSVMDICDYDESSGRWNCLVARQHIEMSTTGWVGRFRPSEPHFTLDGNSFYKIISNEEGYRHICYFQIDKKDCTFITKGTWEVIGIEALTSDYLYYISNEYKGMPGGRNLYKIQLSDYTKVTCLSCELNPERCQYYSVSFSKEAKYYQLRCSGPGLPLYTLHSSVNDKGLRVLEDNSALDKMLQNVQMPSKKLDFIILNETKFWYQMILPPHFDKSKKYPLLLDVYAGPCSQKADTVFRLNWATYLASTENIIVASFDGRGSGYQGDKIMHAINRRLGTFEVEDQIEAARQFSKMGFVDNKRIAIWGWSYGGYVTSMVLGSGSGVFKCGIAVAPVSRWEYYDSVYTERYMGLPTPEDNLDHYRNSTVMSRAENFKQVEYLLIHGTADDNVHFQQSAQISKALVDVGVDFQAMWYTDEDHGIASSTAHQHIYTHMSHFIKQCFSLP

Xaa-Pro dipeptidase = biological target: T1, Xaa-Pro dipeptidase (Homo sapiens, UniProt P12955); experiment: Inhibition of prolidase
T1 sequence (P12955 whole entry): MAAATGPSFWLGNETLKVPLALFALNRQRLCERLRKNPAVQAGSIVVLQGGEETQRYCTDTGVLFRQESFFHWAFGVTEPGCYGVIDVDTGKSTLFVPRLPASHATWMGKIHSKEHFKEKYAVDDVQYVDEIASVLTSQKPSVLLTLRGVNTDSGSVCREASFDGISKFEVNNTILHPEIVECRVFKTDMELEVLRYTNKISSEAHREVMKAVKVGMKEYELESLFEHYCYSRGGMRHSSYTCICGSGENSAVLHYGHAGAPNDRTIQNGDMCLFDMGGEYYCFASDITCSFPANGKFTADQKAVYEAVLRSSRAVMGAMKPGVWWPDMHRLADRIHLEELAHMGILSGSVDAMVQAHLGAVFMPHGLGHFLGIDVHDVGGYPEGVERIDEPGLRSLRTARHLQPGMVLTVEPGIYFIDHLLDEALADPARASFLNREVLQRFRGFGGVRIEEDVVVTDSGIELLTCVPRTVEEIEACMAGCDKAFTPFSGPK

Dipeptidyl peptidase 8 = Dipeptidyl peptidase 8 (Homo sapiens, UniProt Q6V1X1); experiment: Inhibition of DPP8
Sequence of Dipeptidyl peptidase 8 (Q6V1X1 whole entry): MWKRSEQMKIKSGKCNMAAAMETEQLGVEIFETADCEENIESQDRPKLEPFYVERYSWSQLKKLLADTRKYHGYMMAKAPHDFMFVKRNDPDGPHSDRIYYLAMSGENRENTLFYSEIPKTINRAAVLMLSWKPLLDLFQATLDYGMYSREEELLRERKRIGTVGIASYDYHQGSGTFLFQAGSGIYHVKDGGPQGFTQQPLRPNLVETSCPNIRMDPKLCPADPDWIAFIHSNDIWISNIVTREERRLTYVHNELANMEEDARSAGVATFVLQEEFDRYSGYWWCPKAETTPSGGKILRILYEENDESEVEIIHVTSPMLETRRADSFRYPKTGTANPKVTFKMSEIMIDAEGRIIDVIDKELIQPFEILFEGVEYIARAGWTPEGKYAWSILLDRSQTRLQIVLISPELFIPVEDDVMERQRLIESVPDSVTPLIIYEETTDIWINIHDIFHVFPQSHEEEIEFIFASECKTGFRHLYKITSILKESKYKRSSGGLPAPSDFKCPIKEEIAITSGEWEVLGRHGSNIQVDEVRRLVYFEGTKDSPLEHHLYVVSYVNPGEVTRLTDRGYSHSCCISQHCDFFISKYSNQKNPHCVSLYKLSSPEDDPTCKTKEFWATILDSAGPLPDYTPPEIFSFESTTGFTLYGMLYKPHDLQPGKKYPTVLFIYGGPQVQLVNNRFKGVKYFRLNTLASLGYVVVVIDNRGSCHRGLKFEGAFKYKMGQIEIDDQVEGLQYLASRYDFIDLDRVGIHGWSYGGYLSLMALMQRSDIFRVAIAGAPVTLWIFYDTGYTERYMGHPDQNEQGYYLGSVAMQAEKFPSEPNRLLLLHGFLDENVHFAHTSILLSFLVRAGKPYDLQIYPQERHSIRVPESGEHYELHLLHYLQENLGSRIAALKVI

Xaa-Pro aminopeptidase 1 = Xaa-Pro aminopeptidase 1 (Homo sapiens, UniProt Q9NQW7); experiment: Inhibition of amino peptidase P
Sequence of Xaa-Pro aminopeptidase 1 (Q9NQW7 whole entry): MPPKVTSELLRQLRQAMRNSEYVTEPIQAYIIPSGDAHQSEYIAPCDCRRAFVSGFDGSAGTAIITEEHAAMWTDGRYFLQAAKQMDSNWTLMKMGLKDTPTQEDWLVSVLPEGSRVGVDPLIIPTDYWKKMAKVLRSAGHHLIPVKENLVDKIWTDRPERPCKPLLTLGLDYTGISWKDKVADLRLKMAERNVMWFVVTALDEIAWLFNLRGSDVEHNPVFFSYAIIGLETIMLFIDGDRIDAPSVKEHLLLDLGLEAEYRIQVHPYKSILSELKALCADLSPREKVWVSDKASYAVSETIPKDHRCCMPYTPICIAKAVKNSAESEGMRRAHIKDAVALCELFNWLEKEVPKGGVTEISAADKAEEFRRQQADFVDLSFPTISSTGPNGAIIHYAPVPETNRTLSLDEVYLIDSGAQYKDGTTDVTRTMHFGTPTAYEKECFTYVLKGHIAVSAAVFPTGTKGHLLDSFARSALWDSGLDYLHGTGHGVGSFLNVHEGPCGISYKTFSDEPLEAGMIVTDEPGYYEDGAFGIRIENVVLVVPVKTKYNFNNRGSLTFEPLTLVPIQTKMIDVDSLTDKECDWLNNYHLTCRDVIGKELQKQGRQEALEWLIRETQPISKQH

Dipeptidyl peptidase 2 = Dipeptidyl peptidase 2 (Homo sapiens, UniProt Q9UHL4); experiment: Inhibition of QPP
Dipeptidyl peptidase 9 = Dipeptidyl peptidase 9 (Homo sapiens, UniProt Q86TI2); experiment: Inhibition of DPP9
Sequence of Dipeptidyl peptidase 9 (Q86TI2 whole entry): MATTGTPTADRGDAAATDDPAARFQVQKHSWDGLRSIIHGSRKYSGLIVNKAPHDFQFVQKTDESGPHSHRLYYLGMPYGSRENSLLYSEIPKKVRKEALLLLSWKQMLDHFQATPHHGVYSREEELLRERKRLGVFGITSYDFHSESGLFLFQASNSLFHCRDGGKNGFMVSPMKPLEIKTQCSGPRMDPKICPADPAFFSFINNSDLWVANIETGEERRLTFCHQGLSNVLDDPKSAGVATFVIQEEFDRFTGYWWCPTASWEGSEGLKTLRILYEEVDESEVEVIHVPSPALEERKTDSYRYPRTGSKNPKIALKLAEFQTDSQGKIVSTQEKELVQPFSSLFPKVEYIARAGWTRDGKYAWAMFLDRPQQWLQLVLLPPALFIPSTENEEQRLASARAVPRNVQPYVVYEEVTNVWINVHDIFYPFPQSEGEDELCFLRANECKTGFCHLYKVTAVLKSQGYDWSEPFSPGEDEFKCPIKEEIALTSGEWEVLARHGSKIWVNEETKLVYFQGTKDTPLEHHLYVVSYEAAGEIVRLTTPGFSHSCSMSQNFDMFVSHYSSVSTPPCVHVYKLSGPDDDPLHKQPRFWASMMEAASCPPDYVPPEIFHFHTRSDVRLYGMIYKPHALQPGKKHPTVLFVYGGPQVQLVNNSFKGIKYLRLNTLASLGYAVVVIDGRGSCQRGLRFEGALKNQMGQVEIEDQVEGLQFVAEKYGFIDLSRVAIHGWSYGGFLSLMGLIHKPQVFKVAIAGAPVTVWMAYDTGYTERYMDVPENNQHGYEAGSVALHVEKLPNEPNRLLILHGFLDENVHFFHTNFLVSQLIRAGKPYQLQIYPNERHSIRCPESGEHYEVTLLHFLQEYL

Prolyl endopeptidase FAP = biological target: T2, Prolyl endopeptidase FAP (Homo sapiens, UniProt Q12884); experiment: Inhibition of FAP
T2 sequence (Q12884 whole entry): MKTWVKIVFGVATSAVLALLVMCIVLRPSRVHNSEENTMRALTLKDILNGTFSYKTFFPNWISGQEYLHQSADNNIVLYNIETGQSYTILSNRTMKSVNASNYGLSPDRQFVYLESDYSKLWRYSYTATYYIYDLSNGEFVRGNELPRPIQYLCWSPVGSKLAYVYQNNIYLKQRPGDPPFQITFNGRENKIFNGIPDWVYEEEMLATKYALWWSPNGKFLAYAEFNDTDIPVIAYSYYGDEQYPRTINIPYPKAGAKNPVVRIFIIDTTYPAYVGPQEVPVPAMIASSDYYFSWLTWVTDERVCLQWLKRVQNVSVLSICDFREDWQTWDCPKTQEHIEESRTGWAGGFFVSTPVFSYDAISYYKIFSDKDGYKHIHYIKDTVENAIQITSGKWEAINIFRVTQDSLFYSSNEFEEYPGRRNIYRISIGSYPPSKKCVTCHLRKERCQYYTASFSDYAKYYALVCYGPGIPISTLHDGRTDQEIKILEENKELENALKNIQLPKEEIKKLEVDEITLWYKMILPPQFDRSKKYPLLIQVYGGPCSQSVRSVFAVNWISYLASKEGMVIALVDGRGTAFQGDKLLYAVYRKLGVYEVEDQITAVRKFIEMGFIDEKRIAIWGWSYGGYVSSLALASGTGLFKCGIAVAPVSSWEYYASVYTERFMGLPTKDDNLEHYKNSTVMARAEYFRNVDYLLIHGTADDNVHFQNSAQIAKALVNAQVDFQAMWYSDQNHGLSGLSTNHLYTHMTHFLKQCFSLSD

[5] = Cmax in rat at 2 mg/kg, po; assay type: ADME, organism-based; set-up: dose 2 mg/kg, route oral; conditions: in vivo
Rattus norvegicus = experiment: as §1; assay type: ADME, organism-based; conditions: in vivo
[6] = Oral bioavailability in dog at 2 mg/kg; assay type: ADME, organism-based, Canis lupus familiaris; conditions: in vivo
[7] = Half life in dog at 1 mg/kg, iv and 2 mg/kg, po; assay type: ADME, organism-based, Canis lupus familiaris; conditions: in vivo
[8] = Plasma clearance in monkey at 1 mg/kg, iv and 2 mg/kg, po; assay type: ADME, organism-based, Macaca mulatta; conditions: rhesus monkey
Plasma = experiment: Drug level in mouse plasma at 1 mg/kg; assay type: ADME, organism-based; set-up: dose 1 mg/kg; conditions: in vivo
Method in brief: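 Lean mice, oral OGTT: single oral dose given 60 min before an oral dextrose challenge (5 g/kg). Plasma was sampled 20 min after dextrose for compound concentration, alongside plasma DPP-4 activity and active GLP-1. Values are mean ± SEM, n = 7 per group.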

[9] = Oral bioavailability in monkey at 2 mg/kg; assay type: ADME, organism-based, Macaca mulatta; conditions: rhesus monkey, in vivo
Mus musculus [10] = experiment: Reduction of dextrose induced blood glucose excursion in mouse at 1 mg/kg; assay type: functional; set-up: scale not given: the % may be the effect or the level left
Method in brief: (§2)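 Lean mice received a single oral dose of the compound 60 min before an oral dextrose challenge (5 g/kg) in an oral glucose tolerance test. The read-out was the reduction of the dextrose-induced blood glucose excursion. Data are mean ± SEM, n = 7 per group.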

Dipeptidyl peptidase 4 [11] = biological target: Dipeptidyl peptidase 4 (Mus musculus, UniProt P28843); experiment: Inhibition of mouse DPP4
Sequence of Dipeptidyl peptidase 4 (Mus musculus, UniProt P28843) (P28843 whole entry): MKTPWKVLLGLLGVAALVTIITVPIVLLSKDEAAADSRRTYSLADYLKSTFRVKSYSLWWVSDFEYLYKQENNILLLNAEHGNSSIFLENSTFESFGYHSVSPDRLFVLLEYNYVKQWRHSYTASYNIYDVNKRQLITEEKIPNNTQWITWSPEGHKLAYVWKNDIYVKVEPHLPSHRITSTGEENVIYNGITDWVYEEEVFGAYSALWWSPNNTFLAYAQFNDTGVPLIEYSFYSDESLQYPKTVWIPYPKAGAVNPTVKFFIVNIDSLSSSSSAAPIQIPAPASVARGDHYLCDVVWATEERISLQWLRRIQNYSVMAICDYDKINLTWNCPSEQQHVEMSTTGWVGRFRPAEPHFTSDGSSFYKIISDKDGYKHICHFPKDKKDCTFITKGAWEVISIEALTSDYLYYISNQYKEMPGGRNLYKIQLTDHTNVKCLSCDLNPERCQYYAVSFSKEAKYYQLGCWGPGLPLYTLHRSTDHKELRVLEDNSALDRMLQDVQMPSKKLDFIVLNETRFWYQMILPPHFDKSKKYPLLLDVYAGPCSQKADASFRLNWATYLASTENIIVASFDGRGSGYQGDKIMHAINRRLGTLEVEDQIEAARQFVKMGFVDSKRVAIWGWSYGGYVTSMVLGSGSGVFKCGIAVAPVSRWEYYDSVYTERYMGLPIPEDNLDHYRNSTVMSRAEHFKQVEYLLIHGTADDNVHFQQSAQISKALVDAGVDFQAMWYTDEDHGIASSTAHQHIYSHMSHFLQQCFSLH

[12] = Cmax in dog at 2 mg/kg, po; assay type: ADME, organism-based, Canis lupus familiaris; set-up: dose 2 mg/kg, route oral; conditions: in vivo
[13] = Cmax in monkey at 2 mg/kg, po; assay type: ADME, organism-based, Macaca mulatta; set-up: dose 2 mg/kg, route oral; conditions: rhesus monkey, in vivo
[14] = Plasma clearance in dog at 1 mg/kg, iv and 2 mg/kg, po; assay type: ADME, organism-based, Canis lupus familiaris
Mus musculus [15] = experiment: Reduction of dextrose induced blood glucose excursion in mouse at 0.1 mg/kg; assay type: functional; set-up: scale not given: the % may be the effect or the level left; method in brief: as §2
[16] = Half life in monkey at 1 mg/kg, iv and 2 mg/kg, po; assay type: ADME, organism-based, Macaca mulatta; conditions: rhesus monkey, in vivo
[17] = Oral bioavailability in Zucker fa/fa rat; assay type: ADME, organism-based; conditions: in vivo
[18] = Oral bioavailability in mouse; assay type: ADME, organism-based; conditions: in vivo

| clearance [1] [mL/min/kg] | bioavailability [2] [%] | half-life [3] [h] | IC50 (Dipeptidyl peptidase 4 [4]) [µM] | IC50 (Xaa-Pro dipeptidase) [µM] | IC50 (Dipeptidyl peptidase 8) [µM] | IC50 (Xaa-Pro aminopeptidase 1) [µM] | IC50 (Dipeptidyl peptidase 2) [µM] | IC50 (Dipeptidyl peptidase 9) [µM] | IC50 (Prolyl endopeptidase FAP) [µM] | Cmax [5] [nM] | SMILES | also measured |
| --- | --- | --- | --- | --- | --- | --- | --- | --- | --- | --- | --- | --- |
| 154 | 35 | 1.9 | 0.014 | > 10 | 33 | > 10 | > 100 | 53 | > 10 |  | C[C@@H]1CN(C(=O)C[C@H](N)Cc2cc(F)c(F)cc2F)Cc2ccc(C(F)(F)F)n21.Cl |  |
| 60 |  | 1.7 |  | > 10 |  | > 10 |  |  |  |  | Cl.N[C@@H](CC(=O)N1CCn2c(nnc2C(F)(F)F)C1)Cc1cc(F)c(F)cc1F | F (Rattus norvegicus): 76% |
| 29 | 76 | 1.5 | 0.00018 | > 10 | 0.332 | > 10 | 33 | 20 | > 10 | 360 | Cl.N[C@@H](CC(=O)N1CCn2c(nnc2C(F)(F)F)[C@H]1Cc1ccc(F)cc1)Cc1cc(F)c(F)cc1F (mixture of isomers) | bioavailability [17]: 100%; bioavailability [18]: 6% |
| 74 | 26 | 1.4 | 0.00046 | > 10 | 1.1 | > 10 | 47 | 39 | > 10 | 64 | Cl.N[C@@H](CC(=O)N1CCn2c(nnc2C(F)(F)F)C1Cc1ccccc1F)Cc1cc(F)c(F)cc1F (stereo in doubt; 45b) |  |

More lines, now with the values behind:

| SMILES | clearance [1] [mL/min/kg] | bioavailability [2] [%] | half-life [3] [h] | IC50 (Dipeptidyl peptidase 4 [4]) [µM] | IC50 (Xaa-Pro dipeptidase) [µM] | IC50 (Dipeptidyl peptidase 8) [µM] | IC50 (Xaa-Pro aminopeptidase 1) [µM] | IC50 (Dipeptidyl peptidase 2) [µM] | IC50 (Dipeptidyl peptidase 9) [µM] | IC50 (Prolyl endopeptidase FAP) [µM] | Cmax [5] [nM] | also measured |
| --- | --- | --- | --- | --- | --- | --- | --- | --- | --- | --- | --- | --- |
| C[C@@H]1c2nnc(C(F)(F)F)n2[C@H](C)CN1C(=O)C[C@H](N)Cc1cc(F)c(F)cc1F.Cl | 85 | 45 | 2.1 | 0.012 | > 10 | 70 | > 10 | > 100 | 52 | > 10 | 92 |  |
| C[C@@H]1c2nnc(C(F)(F)F)n2CCN1C(=O)C[C@H](N)Cc1cc(F)c(F)cc1F.Cl | 54 | 57 | 2.4 | 0.0043 | > 10 | 17 | > 10 | > 100 | > 100 | > 10 | 133 | bioavailability [6]: 91%; half-life [7]: 8.8 h; clearance [8]: 29 mL/min/kg; concentration (Plasma): 190 nM; bioavailability [9]: 85%; Activity (Mus musculus [10]): 55%; IC50 (Dipeptidyl peptidase 4 [11]): 0.011 µM; Cmax [12]: 756 nM; Cmax [13]: 410 nM; clearance [14]: 7.8 mL/min/kg; Activity (Mus musculus [15]): 34%; half-life [16]: 6 h |
| CN(C)C(=O)CC1c2nnc(C(F)(F)F)n2CCN1C(=O)C[C@H](N)Cc1cc(F)c(F)cc1F.Cl (stereo in doubt; 41b) | 87 | 9 | 2.7 | 0.0028 | > 10 | 30 | > 10 | > 100 | > 100 | > 10 | 4 |  |
| Cl.N[C@@H](CC(=O)N1CCn2c(nnc2C(F)(F)F)C1C(O)c1ccc(F)cc1)Cc1cc(F)c(F)cc1F (stereo in doubt; 47b) | 63 | 8 | 2.6 | 0.00032 | > 10 | 0.326 | > 10 | 36 | 89 | > 10 | 20 |  |
| N[C@@H](CC(=O)N1CCn2c(nnc2C(F)(F)F)C1Cc1cc(C(F)(F)F)cc(C(F)(F)F)c1)Cc1cc(F)c(F)cc1F (stereo in doubt; 48a) |  |  |  | 0.587 | > 10 | > 100 | > 10 | > 100 | > 100 | > 10 |  |  |
| Cl.N[C@@H](CC(=O)N1CCn2c(nnc2C(F)(F)F)C1Cc1cc(C(F)(F)F)cc(C(F)(F)F)c1)Cc1cc(F)c(F)cc1F (stereo in doubt; 48b) | 50 | 19 | 4.1 | 0.0063 | > 10 | > 100 | > 10 | > 100 | > 100 | > 10 | 42 |  |
| N[C@@H](CC(=O)N1CCn2c(nnc2C(F)(F)F)C1Cc1ccccn1)Cc1cc(F)c(F)cc1F (stereo in doubt; 49a) |  |  |  | 0.132 | > 10 | > 100 | > 10 | > 100 | > 100 | > 10 |  |  |
| Cl.N[C@@H](CC(=O)N1CCn2c(nnc2C(F)(F)F)C1Cc1ccccn1)Cc1cc(F)c(F)cc1F (stereo in doubt; 49b) | 94 | 9 | 1.9 | 0.0004 | > 10 | 5 | > 10 | > 100 | > 100 | > 10 | 16 |  |
